LMPTP inh: LMPTP phosphatase inhibitors, primary screen, biochemical, fluorescence intensity, uHTS; hit rate 0.22% among 360,000; AID 651560, 2012; inhibition, % at 20 µM; Low molecular weight phosphotyrosine protein phosphatase (Homo sapiens), P24666; recombinant LMPTP-A, OMFP fluorogenic substrate;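 active = compounds that cut the enzyme signal by at least half of the control window in the single-dose screen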;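 note: plate controls were DMSO wells with enzyme plus substrate for no effect and substrate without enzyme for full effect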
Target sequence (P24666 whole entry, looked up): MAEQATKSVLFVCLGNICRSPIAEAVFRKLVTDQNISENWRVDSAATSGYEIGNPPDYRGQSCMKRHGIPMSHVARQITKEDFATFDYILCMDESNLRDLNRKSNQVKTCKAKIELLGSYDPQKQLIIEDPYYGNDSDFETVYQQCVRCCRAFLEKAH
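Test system: LMPTP-A phosphatase enzyme. Amount: LMPTP-A at 0.625 nM final in the reaction. Reagent: OMFP substrate, 400 µM final. Times: 50 min at room temperature. Signal: endpoint fluorescence intensity from OMFP dephosphorylation. Read-out basis: % inhibition. Benchmarks: no-enzyme and uninhibited controls.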
Scp1 inh: Scp-1 phosphatase inhibitors, primary screen, biochemical, colorimetric, uHTS. Carboxy-terminal domain RNA polymerase II polypeptide A small phosphatase 1 (Homo …. Recombinant Scp1, phosphopeptide, malachite green phosphate absorbance. inhibition, % at 20 µM. hit rate 0.88% among 340,000. AID 493091, 2011;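 active = inhibition above about 50% at 20 µM, limit read from the data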;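 note: plate controls were DMSO wells with enzyme for no effect and wells lacking enzyme for full effect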
Target sequence (Q9GZU7 76-261 limits assumed): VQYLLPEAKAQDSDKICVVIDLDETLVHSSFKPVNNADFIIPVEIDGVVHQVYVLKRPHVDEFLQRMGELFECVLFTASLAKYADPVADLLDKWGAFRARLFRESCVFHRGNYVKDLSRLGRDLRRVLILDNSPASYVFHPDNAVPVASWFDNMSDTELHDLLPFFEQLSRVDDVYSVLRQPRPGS
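Assay system: SCP-1 catalytic fragment, aa 76-261 | Buffer or medium: Tris acetate buffer pH 5.5 with MgCl2 and Tween-20 | Compound: One concentration, 20 µM, with 1.0% DMSO | Also added: Phospho 17-mer peptide substrate | Signal: Absorbance at 630 nm | Incubation: 45 min enzyme reaction at room temperature | Measure: % inhibition of SCP-1 phosphate liberation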
SUMO1 PPI mod: modulators of SUMO1 protein-protein interactions, primary screen, biochemical, uHTS. Small ubiquitin-related modifier 1 (Homo sapiens), P63165. SUMO1 binding to a labelled peptide, TR-FRET, 1 h. inhibition, % at 20 µM. hit rate 0.33% among 360,000. AID 602429, 2012; in the data active = inhibition above about 37%
Target sequence (P63165 whole entry, looked up): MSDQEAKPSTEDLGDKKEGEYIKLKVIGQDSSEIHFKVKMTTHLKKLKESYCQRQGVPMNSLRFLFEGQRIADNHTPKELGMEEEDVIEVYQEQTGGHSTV
STEP inh: STEP phosphatase inhibitors, primary screen, biochemical, fluorescence intensity, uHTS; Tyrosine-protein phosphatase non-receptor type 5 (Homo sapiens), P54829; recombinant STEP, OMFP fluorogenic substrate; inhibition, % at 20 µM; hit rate 0.25% among 360,000; AID 588621, 2011;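 active = inhibition at 20 µM, scaled per plate between control wells, above about 37%, limit read from the data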;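 note: 0% = DMSO with enzyme and substrate and 100% = substrate only without enzyme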
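System: STEP phosphatase, cell-free reaction; Buffer or medium: Bis-Tris pH 6.0 buffer with DTT, detergent; Incubation: 20 min at room temperature, dark; Measured by: fluorescence, 480/540 nm.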
DNMT1 inh: human DNMT1 methyltransferase inhibitors, primary screen, biochemical, molecular beacon, fluorescence, HinP1I cleavage, uHTS. hit rate 0.83% among 360,000. inhibition (reported as % activation of signal), % at 10 µM; in the data active = inhibition above about 50%
Scp1 confirm: Scp-1 phosphatase inhibitors, retest, confirmation, biochemical, colorimetric, single concentration | shares compounds with Scp1 inh | recombinant SCP-1 catalytic domain, phosphate release, malachite green absorbance | inhibition, % at 20 µM | hit rate 61% among 2,500;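 note: plate controls were DMSO with enzyme for no effect and buffer wells lacking enzyme for full effect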
MG interference: colorimetric readout interference by compounds, confirmation, artefact control for Scp-1 inhibitor project, biochemical, single concentration. apparent inhibition (interference), % at 20 µM. Colorimetric interference counterscreen, malachite green absorbance 630 nm. 2,500 tested, under 10 active. shares compounds with Scp1 inh. AID 540313, 2011;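 note: compounds added after enzyme reaction finished so only phosphate colour detection is probed; plate controls were DMSO wells with completed Scp-1 reaction for no effect and substrate wells lacking enzyme for full effect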
Scp-1 Tm shift: Scp-1 binding by thermal shift, confirmation, orthogonal assay for Scp-1 inhibitor project, biophysical, differential scanning fluorimetry; shares compounds with Scp1 inh; Recombinant SCP1, Sypro Orange thermal shift Tm; thermal shift relative to vanadate control, % at 40 µM; hit rate 25% among 1,500;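 active = substances whose mean melting-temperature shift, as a percentage of the reference inhibitor's shift, reaches about 5.3%, limit read from the data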;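 note: 0% = Tm of DMSO wells and 100% = Tm with sodium orthovanadate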
Starred values were filed as active, the others as inactive. Sampled rows, rich in hits. Any-hit rate of the full collection: about 1.7%.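 Rule for the calls, unless noted: active = inhibition of at least 30% at 20 µM; inactive = the rest.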

What do the screens show for `Cc1csc2c(=O)sc(NC(=O)c3ccco3)nc12`?
LMPTP inh: 24.5; Scp1 inh: 6.3; SUMO1 PPI mod: -21.3; STEP inh: 8.8; DNMT1 inh: 0.1

How did O=[N+]([O-])c1cccc(-c2c(-c3ccccc3)ncc3cc(F)ccc23)c1 do in these assays?
LMPTP inh: 1.3; Scp1 inh: 1.2; SUMO1 PPI mod: -16.7; STEP inh: 3.6; DNMT1 inh: -4.1

What do the screens show for `Cc1cccc(NC(=O)CN2C(=O)S/C(=C\c3cccn3-c3cccc(C(=O)O)c3)C2=O)c1`?
LMPTP inh: 3.6; Scp1 inh: 70.1*; SUMO1 PPI mod: -5.8; STEP inh: 11.2; DNMT1 inh: 26.0; Scp1 confirm: 71.1*; MG interference: -6.2; Scp-1 Tm shift: 11.3*

What do the screens show for `COc1cc(OC)cc(C(=O)NCC2CCCN(C(=O)c3csc(C)n3)C2)c1` (stereo unspecified)?
LMPTP inh: -2.5; Scp1 inh: 9.8; SUMO1 PPI mod: 0.8; STEP inh: -2.5; DNMT1 inh: 1.0

What do the screens show for `CCOc1ccc(C(=O)CCCC(=O)c2ccc(OCC)cc2)cc1`?
LMPTP inh: 25.6; Scp1 inh: 77.3*; SUMO1 PPI mod: 8.9; STEP inh: 7.9; DNMT1 inh: 6.2; Scp1 confirm: 3.6; MG interference: -0.2

How did Cc1ccc(C)c(NC(=O)CN(C)C(=O)c2cc(-c3cccs3)nn2-c2ccccc2)c1 do in these assays?
LMPTP inh: 2.7; Scp1 inh: 56.4*; SUMO1 PPI mod: 1.2; STEP inh: 1.3; DNMT1 inh: -4.2; Scp1 confirm: -9.0; MG interference: -8.5

What do the screens show for `N#C/C(=C\c1c(N(Cc2ccccc2)Cc2ccccc2)nc2ccccn2c1=O)C(N)=O`?
LMPTP inh: 1.5; Scp1 inh: 55.7*; SUMO1 PPI mod: -20.2; STEP inh: 2.2; DNMT1 inh: -2.8; Scp1 confirm: -12.6; MG interference: -9.0

How did O=C(Nc1ccc(Cl)c(Cl)c1)C1C2C=CC3(O2)C1C(=O)N(CCN1CCCCC1)C3C(=O)NC1CCCCC1 (stereo unspecified) do in these assays?
LMPTP inh: -1.3; Scp1 inh: -5.8; SUMO1 PPI mod: -5.1; STEP inh: -3.0; DNMT1 inh: 1.4

How did Cc1ccc2c(c1)N(C(=O)CCC(=O)NCc1ccccn1)CC(C)O2 (stereo unspecified) do in these assays?
LMPTP inh: -1.2; Scp1 inh: 2.4; SUMO1 PPI mod: -0.2; STEP inh: 1.7; DNMT1 inh: -2.6

How did COc1ccccc1N(CC(=O)NC1CCCC1)S(=O)(=O)c1cccc(C(F)(F)F)c1 do in these assays?
LMPTP inh: -1.0; Scp1 inh: -1.9; SUMO1 PPI mod: 0.0; STEP inh: 0.9; DNMT1 inh: 6.2

From PubChem
